Reference: paper PMC5543507 (Cancer Science, 2017)
Several values for one entry are separate records, joined by “and”; a condition that tells them apart may be missing. Equal entries are not always repeated. Marks after values point to notes of the source that are not given here.

What was measured:
[1] = system: Japanese patients with select advanced hematologic malignancies; assay: Safety: adverse events and dose-limiting toxicities, phase I trial of glasdegib; assay type: in vivo
How it was run: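 Once-daily oral dosing at 25, 50 or 100 mg followed a 3 + 3 design. AEs, serious AEs and laboratory tests were monitored until 28 days after the last dose or until drug-related toxicities resolved, graded by NCI CTCAE v4.0. DLT window: Day −5 to Cycle 1 Day 28. DLTs: grade ≥3 nonhematologic toxicity; myelosuppression lasting ≥42 days; grade ≥3 QTc prolongation (≥501 ms).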

[2] = Plasma pharmacokinetics after single and multiple oral doses; assay type: in vivo, Japanese patients; conditions: for half-life / AUC(0-inf) / Tmax / Vd/F: human, plasma; for C trough: multiple dose, Cycle 1/Day 21; for C trough / CL/F: geometric mean (geometric %CV); for CL/F: single dose
How it was run: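 Dosing was oral, once daily, at 25, 50 or 100 mg (3 + 3 design), with a single lead-in dose on Day −5. Serial blood was drawn on Day −5 and on Cycle 1 Days 1, 8, 15 and 21, then on Day 1 of later cycles. Plasma drug was assayed by a validated method (LLOQ 3.00 ng/mL). Cmax, Tmax and AUC came from noncompartmental analysis.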

GLI1 expression [3] = assay: GLI1 expression in normal skin biopsies; assay type: in vivo, Japanese patients; conditions: for Downregulation of GLI1 expression from skin biopsies: steady state (Cycle 1 Day 21 vs screening)
How it was run: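 Adults with advanced hematologic malignancies received once-daily oral test compound at 25, 50 or 100 mg in 28-day cycles, after a single lead-in dose on Day −5. Normal skin biopsies were taken at screening and on Cycle 1 Day 21. Expression of Hh pathway-regulated genes was measured relative to baseline, matched to PK sampling where possible, and summarised graphically and descriptively.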

[4] = system: select advanced hematologic malignancies; assay: Preliminary clinical activity by disease-specific response criteria; assay type: in vivo, Japanese patients
How it was run: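 Patients aged ≥20 years had refractory, resistant or intolerant MDS, MF, CMML, CML or AML. They took oral test compound once daily at 25, 50 or 100 mg in 28-day cycles, after a lead-in dose on Day −5. Response was judged by disease-specific criteria and summarised with descriptive statistics.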

hematologic malignancies = conditions: cited from earlier work
[5] = 5–600 mg dose range; cited from earlier work
solid tumors = conditions: glasdegib monotherapy; cited from earlier work
GLI1 expression [6] = conditions: advanced solid tumors; 80–640 mg; cited from earlier work
SMO = conditions: preclinical studies; cited from earlier work
[7] = system: leukemic stem cell (LSC) burden in xenograft models; conditions: cited from earlier work
[8] = system: patients with select advanced myeloid malignancies and solid tumors; conditions: phase I dose-escalation study, United States and Italy; cited from earlier work

## CN1CC[C@@H](NC(=O)Nc2ccc(C#N)cc2)C[C@@H]1c1nc2ccccc2[nH]1 [glasdegib]
[1]; 50 mg group
  Permanent discontinuation of treatment due to AE: 3 patients
[1]; 100 mg group
  Permanent discontinuation of treatment due to AE: 1 patient
[1]; 9 of 13 patients with treatment-related AE
  Severity of treatment-emergent, treatment-related AE: 1–3 grade
[1]; 13 patients, 8%
  Leukopenia, grade 4 treatment-emergent AE: 1 n
  Neutropenia, grade 4 treatment-emergent AE: 1 n
  Reduced platelet count, grade 4 treatment-emergent AE: 1 n
  Thrombocytopenia, grade 4 treatment-emergent AE: 1 n
[1]; 13 patients, 15%
  Anemia, grade 3 treatment-emergent all-causality AE: 2 n
  Hypokalemia, grade 3 treatment-emergent all-causality AE: 2 n
  Thrombocytopenia, grade 3 treatment-emergent all-causality AE: 2 n
[1]; 13 patients, 23%, grade 1 muscle cramp, grade 1 dysgeusia, grade 1–3 pyrexia
  Treatment temporarily discontinued or dose reduced due to a treatment-related AE: 3 patients
[1]; 13 patients, 25, 50 and 100 mg q.d., Day −5 to Day 28 of Cycle 1
  First-cycle dose-limiting toxicities (DLT): No DLT were observed
[1]; 50-mg group
  Temporary discontinuations for an all-cause AE: 1 patient
[1]; 100-mg group, 23%
  Temporary discontinuations for an all-cause AE: 3 patients
[1]; N = 13
  Grade 4 or 5 treatment-related adverse events: No grade 4 or 5 treatment‐related adverse events were reported in this study.
  Pyrexia, grade 3 treatment-related: a One patient experienced grade 3 treatment‐related pyrexia.
[1]; N = 13, 25, 50 and 100 mg q.d. oral pooled
  Any adverse event, treatment-emergent all-causality, all grades: 13 (100.0) n (%)
[1]; N = 13, all doses pooled
  Alopecia, all-causality, all grades: 4 (30.8) n (%)
  Alopecia, all-causality, ≥Grade 3: 0 n (%)
  Alopecia, treatment-related, Grade 3: 0 n (%)
  Alopecia, treatment-related, all grades: 4 (30.8) n (%)
  Any adverse event, treatment-emergent all-causality, ≥Grade 3: 7 (53.8) n (%)
  Any adverse event, treatment-emergent treatment-related, all grades: 9 n (%) and 9 (69.2) n (%)
  Any adverse event, treatment-related, Grade 3: 1 (7.7) ^a n (%)
  Blood creatinine phosphokinase increased, all-causality, all grades: 3 (23.1) n (%)
  Blood creatinine phosphokinase increased, all-causality, ≥Grade 3: 0 n (%)
  Blood creatinine phosphokinase increased, treatment-related, Grade 3: 0 n (%)
  Blood creatinine phosphokinase increased, treatment-related, all grades: 3 (23.1) n (%)
  Constipation, all-causality, all grades: 6 (46.2) n (%)
  Constipation, all-causality, ≥Grade 3: 0 n (%)
  Constipation, treatment-related, Grade 3: 0 n (%)
  Constipation, treatment-related, all grades: 3 (23.1) n (%)
  Decreased appetite, all-causality, all grades: 6 (46.2) n (%)
  Decreased appetite, all-causality, ≥Grade 3: 0 n (%)
  Decreased appetite, treatment-related, Grade 3: 0 n (%)
  Decreased appetite, treatment-related, all grades: 4 (30.8) n (%)
  Diarrhea, all-causality, all grades: 3 (23.1) n (%)
  Diarrhea, all-causality, ≥Grade 3: 0 n (%)
  Diarrhea, treatment-related, Grade 3: 0 n (%)
  Diarrhea, treatment-related, all grades: 3 (23.1) n (%)
  Dysgeusia, all-causality, all grades: 9 (69.2) n (%)
  Dysgeusia, all-causality, ≥Grade 3: 0 n (%)
  Dysgeusia, treatment-related, Grade 3: 0 n (%)
  Dysgeusia, treatment-related, all grades: 9 (69.2) n (%)
  Fatigue, all-causality, all grades: 3 (23.1) n (%)
  Fatigue, all-causality, ≥Grade 3: 0 n (%)
  Hypokalemia, all-causality, all grades: 3 (23.1) n (%)
  Hypokalemia, all-causality, ≥Grade 3: 2 (15.4) n (%)
  Muscle spasms, all-causality, all grades: 6 (46.2) n (%)
  Muscle spasms, all-causality, ≥Grade 3: 0 n (%)
  Muscle spasms, treatment-related, Grade 3: 0 n (%)
  Muscle spasms, treatment-related, all grades: 5 (38.5) n (%)
  Pyrexia, all-causality, all grades: 6 (46.2) n (%)
  Pyrexia, all-causality, ≥Grade 3: 1 (7.7) n (%)
  Thrombocytopenia, all-causality, all grades: 3 (23.1) n (%)
  Thrombocytopenia, all-causality, ≥Grade 3: 3 (23.1) n (%)
  Weight decreased, all-causality, all grades: 3 (23.1) n (%)
  Weight decreased, all-causality, ≥Grade 3: 0 n (%)
[1]; dose levels tested (25–100 mg)
  Overall safety and tolerability: safe and well tolerated
[1]; doses up to 100 mg q.d.
  Maximum tolerated dose: not reached
[2]; 25–100 mg
  Dose proportionality of maximum plasma concentration and exposure: broadly dose‐proportional
[2]; oral
  half-life: 20.7 ± 7.7 h
[2]; po, 25 mg
  AUC(0-inf): 3350 ng·h/mL
  Tmax: 2 h
  Vd/F: 165 L
  half-life: 15.3 h
[2]; po, 50 mg
  AUC(0-inf): 9590 ng·h/mL
  Tmax: 4 h
  Vd/F: 225 L
  half-life: 30.3 h
[2]; po, 100 mg
  AUC(0-inf): 13100 ng·h/mL
  Tmax: 2 h
  Vd/F: 184 L
  half-life: 17.1 h
[2]; 50 mg q.d.
  C trough: 240 (37) ng/mL
[2]; 100 mg q.d.
  C trough: 343 (35) ng/mL
[2]; 25 mg oral
  CL/F: 7.47 (68) L/h
[2]; 50 mg oral
  CL/F: 5.22 (64) L/h
[2]; 100 mg oral
  CL/F: 7.63 (20) L/h
GLI1 expression [3]; 50 mg group
  Downregulation of GLI1 expression from skin biopsies: > 80%
GLI1 expression [3]; 100 mg group
  Downregulation of GLI1 expression from skin biopsies: > 80%
GLI1 expression [3]; steady state, 25-mg group
  Marked downregulation of GLI1 expression from skin biopsies: not observed
[4]; 25 mg
  AML patients achieving stable disease: 1 patients
  MDS patients achieving stable disease: 1
[4]; 50 mg
  AML patients achieving stable disease: 1 patients
[4]; 100 mg
  MDS patients achieving stable disease: 1
[4]; 100-mg group
  AML patients achieving stable disease: 2 patients
[4]; 100-mg group, 8% of 13
  AML patients with morphological complete remission as best response: 1 patient
[4]; all dose groups, 31%
  AML patients achieving stable disease: Four
Hematologic malignancies; European and American patients with hematologic malignancies
  Patients with some suggestion of clinical activity: 23 of 47
Hematologic malignancies; phase I dose-escalation study, United States and Italy
  Patients with preliminary clinical activity: approximately half
[5]
  Dose proportionality of pharmacokinetics: dose‐proportional
Solid tumors
  Patients with prolonged (≥6 months) stabilization of disease: 13%
  Patients with stable disease: 35%
GLI1 expression [6]
  Downregulation of GLI1 expression in surrogate tissue: > 80%
SMO
  Inhibition of SMO in vitro: inhibited SMO in vitro
[7]; preclinical studies
  Antitumor activity in vivo: significant antitumor activity
[7]; xenograft models
  Leukemic stem cell (LSC) burden: significant reduction
[8]
  Tolerability: well tolerated
